Like-named read-outs stand apart in the source and are kept apart here.
How the values were obtained:
[1] = test system: glucose dehydrogenase; settings: enzyme derived from rat liver; cited from earlier work
[2] = Urinary excretion of radioactivity; assay type: in vivo, Sprague-Dawley rats; settings: by 24 h, 3H radioactivity
Outline: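 Rats under isoflurane received 74 kBq (2 μCi) [1-³H]6FDG by tail vein and were handled as in the ¹⁸F study: recovery in a metabolic cage for the later time points. Urine radioactivity was counted directly and expressed as a percentage of injected radioactivity at 1, 6 and 24 h.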

[3] = test system: hexokinase; settings: cited from earlier work
[4] = HPLC quantification of neutral radioactivity; assay type: in vivo, Sprague-Dawley rats
[5] = assay type: in vivo, Sprague-Dawley rats; settings: 1 h biodistribution time
[6] = assay type: in vivo, Sprague-Dawley rats
[7] = intact rats, without phlorizin (SGLT inhibitor) pre-treatment; cited from earlier work
[8] = assay type: in vivo, Sprague-Dawley rats; settings: average of all tissues, 1 h after i.v. injection
[9] = assay type: in vivo, Sprague-Dawley rats; settings: liver
Outline: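 Rats under 2% isoflurane in oxygen received the tracer by tail vein: about 37 MBq (1 mCi) for the 1 h point and 370 MBq (10 mCi) for 6 h. Tissues were homogenised in 8 mL/g ice-cold ethanol:PBS:water (65:10:25) and spun 15 min at 23,500 × g, 4 °C. The methanol-water extract was dried, taken up in water and run on formate-form AG 1-X8 anion exchange, eluting with water then formic acid. Columns were counted afterwards.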

[10] = by 5 h; cited from earlier work

In the case of `C[C@@H](O)[C@@H](O)[C@H](O)[C@@H](O)C=O` [6-deoxy-D-glucose], the “activity of glucose dehydrogenase on substrate” value (“activity … on substrate” below) [1] is listed as “same activity”.
In the case of `O=C[C@H](O)[C@@H](O)[C@H](O)[C@H](O)CF` [6FDG, 6-fluoro-6-deoxy-D-glucose], the “activity … on substrate” value [1] is listed as “same activity”, the “urinary excretion of radioactivity, percentage of injected radioactivity” value [2] is listed as “less than 8%” and the “phosphorylation by hexokinase in vitro” value ([3]; preliminary evaluation) is listed as “lack of its phosphorylation”.
In the case of `OC[C@H]1OC(O)[C@H](O)[C@@H](O)[C@@H]1O` (stereo partly drawn) [D-glucose], the “activity … on substrate” value [1] is listed as “same activity”.
For `[3H]C1(O)O[C@H](CF)[C@@H](O)[C@H](O)[C@H]1O` (stereo partly shown) [[1-^3H]6FDG], the “percentage of radioactivity eluting as [1-3H]6FDG (HPLC)” value ([4]; blood, 6 h) was > 99%, the “percentage of radioactivity eluting as 6FDG (HPLC)” value (“percentage … as 6FDG (HPLC)” for short) ([4]; heart, 1 h (lowest tissue)) was 90% and the “percentage of radioactivity eluting as [1-3H]6FDS (HPLC)” value ([4]; heart, 6 h (highest tissue)) was 28%. The “percentage … as 6FDG (HPLC)” value ([4]; heart, 6 h (lowest tissue)) was 69%, the “percentage of radioactivity eluting as [1-3H]6FDS (HPLC)” value ([4]; skeletal muscle, 24 h (highest tissue)) was 31% and the “percentage … as 6FDG (HPLC)” value ([4]; skeletal muscle, 24 h (lowest tissue)) was 65%. The “percentage of 3H radioactivity eluting with water, cation exchange column” value [5] was ~100%, the blood radioactivity ([6]; 24 h after i.v. injection) was “negligible” and the “percentage of 3H radioactivity eluting with water, anion exchange column” value (from here on “percentage … with water, anion exchange column”) ([6]; average across tissues, 1 h) was 101%. The “percentage … with water, anion exchange column” value ([6]; average across tissues, 24 h) was 95% and the “percentage … with water, anion exchange column” value ([6]; individual tissues, 1 h) was ≥ 90%.
For `O=C[C@H](O)[C@@H](O)[C@H](O)[C@H](O)C[18F]` [[^18F]6FDG, [^18F]6-fluoro-6-deoxy-D-glucose], the “urinary excretion of [18F]6FDG” value [7] is listed as “little urinary excretion”, the “percentage of homogenate 18F radioactivity in the methanol-water layer (extraction)” value [8] is listed as 95.6 ± 2.6% and the “percentage of 18F radioactivity remaining bound to the anion exchange column” value ([9]; 1 h) is listed as 1%. The “percentage of 18F radioactivity remaining bound to the anion exchange column” value ([9]; 6 h) was 5%.
In the case of `CO[C@@H]([C@H](O)[C@H](O)CO)[C@@H](O)C=O` [3OMG, 3-O-methyl-glucose, reference compound], the urinary excretion [10] is given as 50% and the “phosphorylation by hexokinase in vitro” value [3] is given as “can be phosphorylated”.

Source: paper PMC3128789 (Nuclear medicine and biology, 2011)
